Here are results for 39 compounds from ChEMBL document CHEMBL1144663, “1-Aryl-tetrahydroisoquinoline analogs as active anti-HIV agents in vitro” (Bioorg Med Chem Lett, 2008).

pEC50: −log10 of the molar value. In brackets after ≈: the same amount, converted by molar mass.

In series [1] the test system is Human immunodeficiency virus 1. As to the kind of experiment: Antiviral activity against HIV1 3B in C8166 cells by syncytium reduction assay. Format: functional, organism-based. The conditions noted are these: Human immunodeficiency virus 1, 3B. Put shortly:
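C8166 cells (4 × 10⁵/mL) exposed to serial compound concentrations and infected with HIV-1 IIIB at MOI 0.06; zidovudine positive control. After 3 days of culture, syncytia counted per well by inverted microscopy; percent inhibition versus infected untreated control; EC50 is concentration protecting cells from viral cytopathogenicity by 50%.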

Series [2] in a line: Cytotoxicity against human C8166 cells after 72 hrs by MTT method. It counts as cell-based. Put shortly: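 Supernatant discarded, MTT (5 mg/mL in PBS) added for 4 h, formazan dissolved in 50% DMF–20% SDS, absorbance 595/630 nm. CC50 (50% reduction of viable cells) taken from dose–response curve.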
Series [3] can be described thus: Selectivity index, ratio of CC50 for C8166 cells to EC50 for HIV1 3B. Format: functional. An outline of the steps:
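Ratio of CC50 (MTT, uninfected C8166, 72 h) to EC50 (syncytium reduction, HIV-1 IIIB-infected C8166, MOI 0.06, 3 days), both determined in this work.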

Series [4] deals with Human immunodeficiency virus type 1 reverse transcriptase (Human immunodeficiency virus 1) (UniProt Q72547). As to the kind of experiment: Inhibition of HIV1 recombinant reverse transcriptase at 210 ug/ml.
Series [5] deals with Human immunodeficiency virus. As to the kind of experiment: Inhibition of HIV replication in H9 cells. It counts as functional, organism-based. The conditions noted are these: Human immunodeficiency virus 1, H9.
The target of series [6] is Human immunodeficiency virus type 1 reverse transcriptase (Human immunodeficiency virus 1) (UniProt Q72547). Nature of the series: Inhibition of HIV1 recombinant reverse transcriptase at 200 ug/ml.

Regarding `COc1ccc(C2NCCc3cc(OC)c(OC)cc32)c(OC)c1` (centres undefined), the pEC50 – broadly, the EC50 on a negative log10 scale, so that one unit is a factor of ten – in series [1] was 4.36. Further, the CC50 – broadly, the concentration that lowers cell viability or growth by half – at 72 h in series [2] was 227 µM. For the same compound, the “Ratio CC50/EC50” value in series [3] is recorded as 5.2.
`Oc1cc2c(cc1O)C(c1ccccc1F)NCC2` (centres undefined) had a pEC50 in series [1] of 4.23. The compound also showed a CC50 at 72 h in series [2] greater than 772 µM. For the same compound, in series [3], the “Ratio CC50/EC50” value was greater than 13.
In series [1], `COc1cc2c(cc1OC)C(c1cccc(Cl)c1)NCC2` (centres undefined) gave a pEC50 of 4.50. In addition, half-maximal cytotoxicity in series [2] (CC50 at 72 h) was put at 184 µM. Further, the “Ratio CC50/EC50” value in series [3] was found to be 5.9.
`Oc1cc2c(cc1O)C(c1ccc(C(F)(F)F)cc1)NCC2` (centres undefined) had a pEC50 in series [1] of 4.56. The CC50 at 72 h in series [2] is 42.3 µM. For the same compound, in series [3], the “Ratio CC50/EC50” value came to 1.5.
For the compound `COc1cc2c(cc1OC)C(c1ccccn1)NCC2` (centres undefined), in series [1], the pEC50 was 3.77. The CC50 at 72 h in series [2] came out at 444 µM. The “Ratio CC50/EC50” value in series [3] is recorded as 2.8.
Regarding `CC1NCCc2ccc(O)c(O)c21` (centres undefined), the Inhibition – broadly, the change of the read-out against control, counted positive when it falls – in series [4] was 48%.
In turn, `Oc1cc2c(cc1O)C(c1ccccc1Br)NCC2` (centres undefined) had a pEC50 in series [1] of 4.63. The compound also registered a CC50 at 72 h in series [2] greater than 625 µM. Further, in series [3], the “Ratio CC50/EC50” value was greater than 26.
Turning to `COc1cc2c(cc1OC)C(c1ccccc1)NCC2` (centres undefined), in series [1], the pEC50 is 3.92. In series [2], this compound showed a CC50 at 72 h of 294 µM. The “Ratio CC50/EC50” value in series [3] turned out to be 2.4.
`Oc1cc2c(cc1O)C(c1cccc3ccccc13)NCC2` (centres undefined) had a pEC50 in series [1] of 4.48. Also, in series [2], the midpoint of cytotoxicity, the CC50 at 72 h, lay at 47.4 µM. The “Ratio CC50/EC50” value in series [3] is recorded as 1.9.
With `Oc1cc2c(cc1O)C(c1ccccn1)NCC2` (centres undefined), the pEC50 in series [1] is 4.32. In series [2], this compound gave a CC50 at 72 h greater than 826 µM. The “Ratio CC50/EC50” value in series [3] was greater than 11.
As to `COc1cc2c(cc1OC)C(c1cccc(Br)c1)NCC2` (centres undefined), the pEC50 in series [1] is 4.36. Also, the CC50 at 72 h in series [2] came out at 107 µM. For the same compound, in series [3], the “Ratio CC50/EC50” value is 2.4.
The like results for `N#Cc1ccc(C2NCCc3cc(O)c(O)cc32)cc1` (centres undefined) were, in that order, 4.27, greater than 752 µM and greater than 14.
The like results for `Oc1cc2c(cc1O)C(c1ccc(Br)cc1)NCC2` (centres undefined) were, in that order, 4.44, greater than 625 µM and greater than 18.
`CC1NCCc2cc(O)c(O)cc21` (centres undefined): a half-maximal effect in series [5] (EC50) was put at 0.117 µg/mL (≈ 0.653 µM).
As for `COc1ccc(C2NCCc3cc(O)c(O)cc32)c(OC)c1` (centres undefined), the pEC50 in series [1] was 4.33. The compound further came in with a CC50 at 72 h in series [2] greater than 664 µM. For the same compound, the “Ratio CC50/EC50” value in series [3] was greater than 14.
The like results for `COc1cc2c(cc1OC)C(c1ccc(Br)cc1)NCC2` (centres undefined) were, in that order, 4.77, 37.9 µM and 2.2.
Regarding `COc1cc2c(cc1OC)C(c1ccccc1F)NCC2` (centres undefined), the pEC50 in series [1] was 4.16. The compound further gave a CC50 at 72 h in series [2] of 175 µM. Moreover, the “Ratio CC50/EC50” value in series [3] worked out at 2.8.
The compound `COc1cc2c(cc1OC)C(c1ccc(C)cc1)NCC2` (centres undefined) showed a pEC50 in series [1] of 4.17. In series [2], this compound registered a CC50 at 72 h of 281 µM. In addition, the “Ratio CC50/EC50” value in series [3] was determined as 4.2.
The like results for `Cc1cn([C@H]2C[C@H](N=[N+]=[N-])[C@@H](CO)O2)c(=O)[nH]c1=O` [ZIDOVUDINE] were, in that order, 7.96, greater than 749 µM and greater than 68091.
Turning to `COc1ccc(C2NCCc3cc(OC)c(OC)cc32)cc1` (centres undefined), the pEC50 in series [1] is 3.90. This compound registered a CC50 at 72 h in series [2] of 312 µM. In addition, in series [3], the “Ratio CC50/EC50” value is listed as 2.5.
As to `Oc1cc2c(cc1O)C(c1cccc(Cl)c1)NCC2` (centres undefined), the pEC50 in series [1] is 5.34. The Inhibition in series [6] is 20%. In series [2], this compound returned a CC50 at 72 h greater than 727 µM. In series [3], the “Ratio CC50/EC50” value is recorded as greater than 159.
On to `COc1cc2c(cc1OC)C(c1ccc(C(F)(F)F)cc1)NCC2` (centres undefined), for which the pEC50 in series [1] was 4.56. The CC50 at 72 h in series [2] worked out at 30.9 µM. Further, the “Ratio CC50/EC50” value in series [3] is on record as less than 1.
For the compound `Oc1cc2c(cc1O)C(c1cccc(Br)c1)NCC2` (centres undefined), the pEC50 in series [1] was 4.27. In addition, the CC50 at 72 h in series [2] was greater than 625 µM. Also, in series [3], the “Ratio CC50/EC50” value is greater than 12.
On to `COc1cc2c(cc1O)[C@@H](Cc1ccc(O)cc1)NCC2`, for which the EC50 (commonly the concentration at which the effect is half-maximal) in series [5] amounted to 0.8 µg/mL (≈ 2.8 µM).
`COc1cc2c(cc1OC)C(c1ccccc1Br)NCC2` (centres undefined): in series [1], the pEC50 is 4.50. For the same compound, the CC50 at 72 h in series [2] is 89 µM. In addition, the “Ratio CC50/EC50” value in series [3] came to 2.8.
Turning to `COc1cc2c(cc1OC)C(c1ccc3ccccc3c1)NCC2` (centres undefined), the pEC50 in series [1] is 5.16. For the same compound, the CC50 at 72 h in series [2] turned out to be 54.6 µM. Further, the “Ratio CC50/EC50” value in series [3] is reported as 7.9.
On to `COc1cc2c(cc1OC)C(c1cccc3ccccc13)NCC2` (centres undefined), for which the pEC50 in series [1] was 4.65. This compound registered a CC50 at 72 h in series [2] of 64.8 µM. For the same compound, the “Ratio CC50/EC50” value in series [3] amounted to 2.9.
Turning to `Cc1ccccc1C1NCCc2cc(O)c(O)cc21` (centres undefined), the pEC50 in series [1] was 4.21. Besides, the CC50 at 72 h in series [2] is greater than 784 µM. For the same compound, the “Ratio CC50/EC50” value in series [3] is greater than 13.
For the compound `Cc1ccc(C2NCCc3cc(O)c(O)cc32)cc1` (centres undefined), in series [1], the pEC50 was 5.09. Also, the Inhibition in series [6] was determined as 28%. The same compound gave a CC50 at 72 h in series [2] greater than 784 µM. The “Ratio CC50/EC50” value in series [3] is reported as greater than 95.
Turning to `COc1ccccc1C1NCCc2cc(O)c(O)cc21` (centres undefined), the pEC50 in series [1] is 4.37. The 50% cytotoxic concentration (CC50) at 72 h in series [2] was greater than 738 µM. Besides, the “Ratio CC50/EC50” value in series [3] is reported as greater than 18.
The like results for `COc1ccc(C2NCCc3cc(O)c(O)cc32)cc1` (centres undefined) were, in that order, 4.47, greater than 738 µM and greater than 22.
Compound `COc1cc2c(cc1OC)C(c1ccccc1OC)NCC2` (centres undefined) gave a pEC50 in series [1] of 4.34. This compound registered a CC50 at 72 h in series [2] of 555 µM. In series [3], the “Ratio CC50/EC50” value was determined as 12.
The like results for `COc1cc2c(cc1OC)C(c1ccccc1Cl)NCC2` (centres undefined) were, in that order, 4.23, 249 µM and 4.3.
As to `Oc1cc2c(cc1O)C(c1ccccc1)NCC2` (centres undefined), the pEC50 in series [1] was 4.17. This compound also returned a CC50 at 72 h in series [2] greater than 830 µM. Also, the “Ratio CC50/EC50” value in series [3] is greater than 12.
As for `Oc1cc2c(cc1O)C(c1ccccc1Cl)NCC2` (centres undefined), the negative-log EC50 (pEC50) in series [1] was 4.29. In series [2], this compound gave a CC50 at 72 h greater than 727 µM. In addition, the “Ratio CC50/EC50” value in series [3] is reported as greater than 14.
The like results for `Oc1cc2c(cc1O)C(c1ccco1)NCC2` (centres undefined) were, in that order, 4.21, greater than 866 µM and greater than 14.
`Oc1cc2c(cc1O)C(c1ccc3ccccc3c1)NCC2` (centres undefined): in series [1], the pEC50 is 5.28. The Inhibition in series [6] was 30%. In series [2], this compound showed a CC50 at 72 h greater than 687 µM. Also, in series [3], the “Ratio CC50/EC50” value is given as greater than 130.
As to `COc1cc2c(cc1OC)C(c1ccco1)NCC2` (centres undefined), the pEC50 in series [1] is 3.82. The 50% cytotoxic concentration (CC50) at 72 h in series [2] stood at 572 µM. Also, the “Ratio CC50/EC50” value in series [3] worked out at 3.8.
`COc1cc2c(cc1OC)C(c1ccccc1C)NCC2` (centres undefined) gave a pEC50 in series [1] of 4.37. Further, the midpoint of cytotoxicity in series [2], the CC50 at 72 h, lay at 197 µM. Further, the “Ratio CC50/EC50” value in series [3] came to 4.6.
